According to PMC10759174 (RSC Advances, 2024):

Legend:
[1] = DPPH free radical scavenging assay; details: at a concentration of 1000 μg mL^−1
Summary of the method: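 DPPH 0.1 mM in ethanol, 1 mL, added to 3 mL of test compound solution in ethanol at 1000 μg mL−1. The mixture was shaken vigorously, left 30 min at room temperature, and absorbance read at 517 nm. Ascorbic acid served as reference, run in triplicate. % scavenging = (A0 − A1)/A0 × 100, where A0 is control-reaction absorbance and A1 is absorbance with sample.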

[2] = target: T1, ovine COX-1 (Ovis aries, UniProt P05979); assay: COX-1 inhibitor screening assay kit; type: biochemical
T1 sequence (P05979 25-600): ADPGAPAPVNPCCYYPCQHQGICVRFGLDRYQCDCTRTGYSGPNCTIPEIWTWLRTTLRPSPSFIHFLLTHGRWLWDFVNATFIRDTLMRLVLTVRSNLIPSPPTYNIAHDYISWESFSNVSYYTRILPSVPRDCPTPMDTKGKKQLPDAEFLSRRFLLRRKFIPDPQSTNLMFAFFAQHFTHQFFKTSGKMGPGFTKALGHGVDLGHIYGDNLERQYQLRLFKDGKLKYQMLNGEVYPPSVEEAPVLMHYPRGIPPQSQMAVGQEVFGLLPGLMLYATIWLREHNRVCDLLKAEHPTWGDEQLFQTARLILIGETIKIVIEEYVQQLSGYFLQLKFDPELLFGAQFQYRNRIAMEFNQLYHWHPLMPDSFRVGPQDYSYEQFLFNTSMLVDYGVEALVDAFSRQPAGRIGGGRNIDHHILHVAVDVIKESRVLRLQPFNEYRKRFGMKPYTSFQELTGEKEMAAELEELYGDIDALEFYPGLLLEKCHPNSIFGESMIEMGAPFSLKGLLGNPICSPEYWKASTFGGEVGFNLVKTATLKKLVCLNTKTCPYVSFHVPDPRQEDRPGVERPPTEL

[3] = target: T2, human recombinant COX-2 (Homo sapiens, UniProt P35354); assay: COX-2 inhibitor screening assay kit; type: biochemical; details: for IC50 COX-1/COX-2 (in vitro COX-2 selectivity index): IC50 of COX-1/COX-2
T2 sequence (P35354 18-604): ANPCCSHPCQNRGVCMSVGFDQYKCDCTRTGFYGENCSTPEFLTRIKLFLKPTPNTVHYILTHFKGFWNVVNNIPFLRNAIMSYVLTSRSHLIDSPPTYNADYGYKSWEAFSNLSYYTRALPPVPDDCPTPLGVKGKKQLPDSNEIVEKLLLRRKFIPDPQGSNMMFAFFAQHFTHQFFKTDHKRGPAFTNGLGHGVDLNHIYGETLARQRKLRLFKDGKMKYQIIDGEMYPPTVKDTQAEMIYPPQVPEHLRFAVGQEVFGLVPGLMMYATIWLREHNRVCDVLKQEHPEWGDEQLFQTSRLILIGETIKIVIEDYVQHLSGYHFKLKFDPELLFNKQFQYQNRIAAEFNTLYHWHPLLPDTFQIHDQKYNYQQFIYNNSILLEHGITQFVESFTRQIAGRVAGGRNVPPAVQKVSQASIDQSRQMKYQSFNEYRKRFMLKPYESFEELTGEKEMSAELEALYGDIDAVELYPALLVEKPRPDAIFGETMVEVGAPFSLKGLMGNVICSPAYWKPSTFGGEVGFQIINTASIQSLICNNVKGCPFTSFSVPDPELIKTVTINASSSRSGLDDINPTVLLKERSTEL

SMILES	IC50 [2] [µM]	IC50 [3] [µM]	IC50 COX-1/COX-2 (in vitro COX-2 selectivity index) [3] [µM]	DPPH scavenging% [1] [%]	DPPH scavenging% ([1]; listed as Comp. 4) [%]	DPPH scavenging% ([1]; listed as Comp. 11) [%]
O=C1O[C@H]([C@@H](O)CO)C(O)=C1O [Ascorbic acid, ascorbic acid, reference compound]	–	–	–	97	–	–
O=C1NC2(CCCCC2)c2nc3c(c(-c4ccccc4)c21)CCCC3 [Compound 11, 9′-Phenyl-5′,6′,7′,8′-tetrahydrospiro[cyclohexane-1,3′-pyrrolo[3,4-b]quinolin]-1′(2′H)-one]	10.5	0.06	175.00	–	–	86.1
O=C1NC2(CCCCC2)c2[nH]c(=S)nc(-c3ccccc3)c21 [Compound 14, 4′-Phenyl-2′-thioxo-1′,2′-dihydrospiro[cyclohexane-1,7′-pyrrolo[3,4-d]pyrimidin]-5′(6′H)-one]	6	0.08	75.00	66.5	–	–
Cc1cc(-c2ccccc2)c2c(n1)C1(CCCCC1)NC2=O [Compound 17, 2′-Methyl-4′-phenylspiro[cyclohexane-1,7′-pyrrolo[3,4-b]pyridin]-5′(6′H)-one]	8	0.099	80.81	–	–	–

The next lines start with results.

IC50 [2] [µM]	IC50 [3] [µM]	IC50 COX-1/COX-2 (in vitro COX-2 selectivity index) [3] [µM]	SMILES	DPPH scavenging% [1] [%]	DPPH scavenging% ([1]; listed as Comp. 4) [%]	DPPH scavenging% ([1]; listed as Comp. 11) [%]
7.5	0.135	55.56	NC1=NC(=S)NC12CCCCC2 [Compound 4, 4-Amino-1,3-diazaspiro[4.5]dec-3-ene-2-thione]	–	61.1	–
11.5	0.089	129.21	O=C1CCC(=O)C2(CCCCC2)N1 [Compound 6, 1-Azaspiro[5.5]undecane-2,5-dione]	74.4	–	–
